Diaphorase act: compounds boosting diaphorase resazurin reduction – biochemical, uHTS, resorufin fluorescence, counter-screen for diaphorase-coupled primary assays, primary screen. activation factor at 20 µM. AID 1229, 2008. Diaphorase/resazurin coupled assay, 16 min; hits give high values; 1 = vehicle wells, 0 = NADH-free wells. hit rate 0.005% among 190,000;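 active = diaphorase activity raised at least twofold by the compound at 20 µM; inactive = activation factor below 2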
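System – purified diaphorase enzyme from Clostridium kluyveri · Input – enzyme 0.07 U/mL final · Also added – final NADH 0.114 mM, resazurin 0.1 mM · Measured by – fluorescence of resorufin, 544 nm excitation, 590 nm emission · Timing – 16 min enzyme reaction, ambient temperature · Measure – resorufin increase flagging diaphorase activators or reducers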
p47phox inh: p47phox/p22phox peptide binding inhibitors, primary screen, biochemical, uHTS, NADPH oxidase regulatory subunit. Neutrophil cytosol factor 1 (Homo sapiens), P14598. fluorescence polarization, 2 h. inhibition, % at 24.7 µM. hit rate 0.53% among 220,000. AID 1274, 2008;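 active = inhibition above about 30%, limit read from the data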
Target sequence (P14598 whole entry, looked up): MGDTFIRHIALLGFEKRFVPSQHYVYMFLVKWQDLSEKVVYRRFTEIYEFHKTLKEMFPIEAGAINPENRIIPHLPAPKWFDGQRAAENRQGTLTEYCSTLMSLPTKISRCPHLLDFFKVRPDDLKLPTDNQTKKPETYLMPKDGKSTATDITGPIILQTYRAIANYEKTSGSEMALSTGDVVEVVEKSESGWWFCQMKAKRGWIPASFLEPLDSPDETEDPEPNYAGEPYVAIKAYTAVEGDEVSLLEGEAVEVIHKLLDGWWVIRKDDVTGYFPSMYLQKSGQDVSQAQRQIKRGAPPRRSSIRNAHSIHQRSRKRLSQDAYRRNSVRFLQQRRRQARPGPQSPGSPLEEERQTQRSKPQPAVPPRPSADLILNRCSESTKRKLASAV
PMI act: activators of human PMI, primary screen, biochemical, fluorescence intensity, near-Km mannose 6-phosphate | Mannose-6-phosphate isomerase (Homo sapiens), P34949 | purified human PMI, coupled resazurin fluorescence, 20 min; hits give high values; 1 = vehicle control, 0 substrate-free wells | activation factor at 20 µM | hit rate 0.005% among 190,000;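 active = activation factor of 2 or more at 20 µM, relative to plate controls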
Avidin fluor: green autofluorescence of compounds with avidin beads – biophysical, 488/530 nm, flow cytometry, artefact control, profiling panel. compound fluorescence 488/530 nm; hits give high values. fluorescence (KMESF) at 10 µM. hit rate 0.38% among 220,000. AID 1775, 2009; in the data active = fluorescence above about 47
PMI act satM6P: human PMI activators, high substrate, primary screen, biochemical, fluorescence intensity, near-saturating mannose 6-phosphate | Mannose-6-phosphate isomerase (Homo sapiens), P34949 | coupled PMI enzyme assay, resazurin fluorescence, 20 min; hits give high values; 1 = untreated enzyme, 0 = substrate-free blank | activation factor at 20 µM | hit rate 0.34% among 190,000 | AID 1216, 2008;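 active = activation factor of 2 or more at 20 µM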
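assay system = human phosphomannose isomerase with PGI, G6PDH, diaphorase coupling enzymes | quantity = 15 ng/mL PMI | incubation = enzyme reaction with compound 20 min at room temperature | medium = HEPES pH 7.4 buffer with MgCl2 and Tween-20 | compound dosing = one concentration, 20 µM, in 1% DMSO | measured by = Diaphorase-driven resazurin-to-resorufin fluorescence, excitation 544, emission 590 nm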
GSH bead fluor: compound fluorescence on glutathione beads, profiling panel, artefact control, biophysical, 488/530 nm, flow cytometry; GSH beads flow cytometry, compound fluorescence 488/530 nm; hits give high values; fluorescence (KMESF) at 10 µM; hit rate 0.25% among 190,000; AID 1776, 2009; in the data active = fluorescence above about 89;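 also: glutathione beads carrying GST-tagged Bcl family fusion proteins plus one bare bead set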
Large screens that a line does not name were inactive. This is a sample that favours compounds with a hit; in the whole collection about 1.4% have one here.

CCCCCn1c(N)c(-c2nc3ccccc3o2)c2c([N+](=O)[O-])nn(C)c(=O)c21	p47phox inh 38
CN1CCN(/C(=N\O)c2nonc2N)CC1	none
CCOC(=O)c1c(C)[nH]c(-c2csc(N)n2)c1C	PMI act satM6P 2
Cc1ccc2nc(-c3ccc(SCC(=O)Nc4ccc5c(c4)OCCO5)nc3)[nH]c2c1	none
CC(C)(C)c1ccc(C2CC2C(=O)N/N=C\c2cc3ccccc3nc2Cl)cc1 (centres undefined)	none
S=c1nc[nH]c2c1sc1nc(N3CCOCC3)c3c(c12)CCCC3	PMI act satM6P 2
c1csc(CSc2nc3ccccc3s2)c1	GSH bead fluor 276
Cc1ccc([N+](=O)[O-])cc1NC(=O)CN1CCC(C)CC1	p47phox inh 71.7
COc1ccc(/C(C)=N/Nc2ccc(F)cc2F)c(O)c1	PMI act satM6P 2.5
CCOc1ccccc1NC(=O)c1c(NC(=O)CCC(=O)O)sc2c1CCCCC2	PMI act satM6P 2.1
CN(Cc1cc(=O)[nH]c2ccccc12)C(=O)c1ccccc1	GSH bead fluor 271
Nc1ccc(S(=O)(=O)Nc2nccc(/C=C/c3ccccc3F)n2)cc1	none
Cn1c2ccccc2c2ncn(CCN3CCOCC3)c(=O)c21	GSH bead fluor 253
Cc1cc(C)c2oc(C(=O)Nc3ccc(S(=O)(=O)N4CCCC(C)C4)cc3)cc(=O)c2c1 (centres undefined)	Avidin fluor 93
CN(C)C=NC1=NN(c2cccc(C(F)(F)F)c2)CC1	none
Cc1ccc(C(=O)Nc2ccc(S(=O)(=O)N3CCc4ccccc4C3)cc2)o1	Avidin fluor 50
CCOc1ccc2nc(NC(=O)CSc3nc(SC)ns3)sc2c1	none
O=C(NCCCN1CCOCC1)c1ccc(CS(=O)(=O)c2cccc(C(F)(F)F)c2)o1	none
Cc1ccc(C(=O)O/N=C/c2c(C)nn(C)c2Cl)cc1	none
CC(=O)c1c(C)[nH]c(C(=O)Nc2nccs2)c1C	none
Cc1ccc(Cn2nc(C)c(NC(=O)CSc3nc4c(c(C(F)(F)F)n3)CCc3ccccc3-4)c2C)cc1	p47phox inh 49.7
CCOc1c2ccc(C(=O)NCc3ccc(C)cc3)cc2nn1CCOC	none
CCOc1ccc2nc(Cl)c(CN(C(C)=O)C3CCCCC3)cc2c1	none (no result: Diaphorase act, PMI act, PMI act satM6P)
O=C(CCCCCn1nnc2ccccc2c1=O)N[C@H](C(=O)O)c1ccccc1	none (no result: Diaphorase act, PMI act, PMI act satM6P, GSH bead fluor)
O=C(NC1CCCCC1)C1CC(O)CN1C(=O)OCc1ccccc1 (centres undefined)	none
CCn1cc2c(c1-c1cccc(C)c1)c(=O)n(C)c(=O)n2C	PMI act satM6P 2.1
O=C(COC(=O)/C=C/c1ccc(OC(F)F)cc1)NCCN1C(=O)CSC1=O	p47phox inh 45.8
CCOc1ccc(OCC)c2sc(C)nc12	p47phox inh 59.4
CCCCNC(=O)CSc1nc2ccsc2c(=O)n1CCCC(=O)NCCc1ccc(S(N)(=O)=O)cc1	p47phox inh 31.0
O=c1[nH]c2ccccc2nc1C(Cl)c1ccccc1 (centres undefined)	PMI act satM6P 2.1
Cc1c(N=Cc2c(O)n(Cc3ccco3)c(=O)c3ccccc23)c(=O)n(-c2ccccc2)n1C	GSH bead fluor 136
COc1ccccc1N1C(=O)[C@@H]2[C@H](C1=O)[C@H](C(=O)c1ccc(OC(C)=O)cc1)N1N=CC=C[C@@H]21	none (no result: Diaphorase act, PMI act, PMI act satM6P, GSH bead fluor)
O=C(COC(=O)c1ccccc1Oc1ccccc1)NC1CCS(=O)(=O)C1 (centres undefined)	Avidin fluor 48
Cc1nnc(SCC(=O)N2CCN(c3ccccc3)CC2)n(N)c1=O	none
COc1ccc(N(C(=O)c2ccco2)S(=O)(=O)c2cccs2)cc1	none
COc1ccc(/C(=N\Nc2ccccc2C(=O)O)c2ccccc2)cc1	PMI act satM6P 2.2
Cc1[nH]c2ccccc2c1C(=O)COC(=O)C1CC(=O)N(Cc2ccccc2)C1 (centres undefined)	none
CN(C)C(=O)c1nc(C#N)c(N(C)C)o1	GSH bead fluor 257
CCCNC(=O)NC(C(=O)OC)C12CC3CC(CC(C3)C1)C2 (centres undefined)	none
C/C(=N\NC1=NCCN1)c1ccc(N)c([N+](=O)[O-])c1	none (no result: Diaphorase act, PMI act, PMI act satM6P, GSH bead fluor)
Cn1c(=O)c2c(-c3ccccc3F)c3c(nc2n(C)c1=O)-c1ccccc1C3O (centres undefined)	PMI act satM6P 2.1
Cc1nnc(SCC(=O)Nc2nc(C(C)(C)C)cs2)s1	none
CCOC(=O)c1c(CSc2ccccc2)n(C)c2cc(Br)c(OCC(O)CNC(CO)(CO)CO)cc12 (centres undefined)	p47phox inh 42 (no result: GSH bead fluor)
Cc1ccc(S(=O)(=O)NC(=O)c2cc(C)n(C3CC3)c2C)cc1	none
CCN1CCN(C(=O)CN(C)S(=O)(=O)c2cc(C)ccc2OC)CC1	none
Cn1c(=O)c2c(-c3ccccc3)n(C3CCCCC3)cc2n(C)c1=O	p47phox inh 56.9
O=C(CCCn1nnc2ccccc2c1=O)N[C@H](C(=O)O)c1ccccc1	Avidin fluor 49 (no result: Diaphorase act, PMI act, PMI act satM6P, GSH bead fluor)
CCCn1nc2cc(C(=O)NCCCCc3ccccc3)ccc2c1OCC	Avidin fluor 52
COc1ccc(OCc2nc(N)nc(Nc3ccccc3OC)n2)cc1	p47phox inh 98.8
Cc1cc(C2=NNC(=Nc3ccccc3)SC2)c(C)n1C	PMI act satM6P 2
Cc1ccc(CS(=O)(=O)c2ccc(C(=O)N3CCN(c4ccccn4)CC3)cc2[N+](=O)[O-])cc1	Avidin fluor 60
C/C(=N\NC(=O)COc1ccc(C)cc1Br)c1cc([N+](=O)[O-])cs1	p47phox inh 31.5
O=C(NNC(=S)Nc1ccc(Cl)c(Cl)c1)c1ccccn1	none
C=CCn1c(SCC(=O)NCc2ccc3c(c2)OCO3)nnc1C1CCCCC1	none
CCOC(=O)c1c(C)[nH]c(C(=O)COC(=O)C2CC(=O)N(Cc3ccccc3)C2)c1C (centres undefined)	Avidin fluor 97, GSH bead fluor 239
Cc1cc(C)cc(OCC(=O)NNC(=O)CCC(=O)NCc2ccccc2)c1	GSH bead fluor 152
COC(=O)c1ccc(OC(=O)c2ccccn2)cc1	GSH bead fluor 269
CCc1[nH]c(=O)c(C#N)c2c1CCCC2	p47phox inh 33
CC(=O)c1sc2nc(C)cc(C)c2c1N	none

From PubChem BioAssay
